Tb MetRS inh = blocks T. brucei methionyl-tRNA synthetase activity; purified T. brucei MetRS, ATP depletion, Kinase-Glo luminescence; actives 0.4% (n = 360,000); inhibition, % at 11.9 µM;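 active means inhibition above a per-plate cutoff of the control wells' mean inhibition plus 3 SD, cut at about 5.5% in these data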;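 further: 0% = DMSO wells median and 100% = median of wells with control inhibitor compound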
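Measured by: Kinase-Glo luciferase luminescence reporting remaining unconsumed ATP. Material: purified T. brucei MetRS enzyme. Doses: 11.9 µM compound single dose, 0.9% DMSO. Medium: HEPES buffer containing pyrophosphatase, BSA, spermine, DTT. Times: 15 min preincubation, 2 h reaction, all 25 °C. Reagent: methionine, ATP and bulk E. coli tRNA.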
PLC-beta3 inh = PLC-beta3 (human) inhibition, primary screen; Q01970; Purified PLC-beta3, fluorogenic substrate, fluorescence; inhibition, % at 12.2 µM; actives 0.18% (n = 370,000); AID 720704;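 further: 0% = median of compound wells on plate and 100% = full blocker control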
sPLA2-III inh = Inhibits HGIII-sPLA2 liposome hydrolysis, primary screen; QFRET BODIPY PC-A2 liposome hydrolysis, fluorescence; inhibition, % at 12.2 µM; actives 0.56% (n = 370,000); AID 743126;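 active means inhibition above mean plus 3 SD of compounds lying within the high and low control bounds, cut at about 19% in these data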;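 further: 0% = median of test compound wells and 100% = no enzyme DMSO wells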
PLCg1 inh = PLC-gamma1 (human) inhibition, primary screen | inhibition, % at 12.2 µM | AID 720700 | purified PLC-gamma1, fluorogenic substrate, fluorescence | actives 0.84% (n = 370,000) | P19174; in the data active means inhibition above about 9.5%
PLCgamma1 ctr = inhibits human PLC-gamma1 in PLC-beta3 counter-screen | inhibition, % at 12.3 µM | actives 3.1% (n = 3,300) | shares compounds with PLCg1 inh | purified PLC-gamma1, fluorogenic substrate, fluorescence; in the data active means inhibition above about 9.5%
PLCb3 confirm = human PLC-beta3 inhibition, confirmation; shares compounds with PLCg1 inh; purified PLC-beta3, fluorogenic substrate fluorescence; inhibition, % at 12.3 µM; actives 1% (n = 3,300); AID 743261
* marks the source's active call; other numbers are inactive results; i = inactive; . = no result shown. Shown are actives, neighbours in structure and some others; about 1.9% of the full set was active somewhere. Unless noted, no stated cut-off is given here; in the data, active means inhibition above about 11%; inactive means the rest.

SMILES	Tb MetRS inh	PLC-beta3 inh	sPLA2-III inh	PLCg1 inh	PLCgamma1 ctr	PLCb3 confirm
COc1ccc(Cc2nnc(N/N=C/c3ccc(N(C)C)cc3)[nH]c2=O)cc1OC	0.1	-11.0	5.5	2.0	.	.
CCOc1ccc2[nH]c3c(NCCCOC)ncnc3c2c1	1.7	i	14.4	-366.1	.	.
Nc1c(N2CCCC2)cc(Cl)c2nonc12	0.7	.	.	.	.	.
Clc1nnc(Cl)c2c1ncn2Cc1ccccc1	-0.1	3.7	5.0	10.8*	-3.4	-1.2
O=C1CSc2ccccc2N1	0.0	5.4	3.7	10.7*	-1.2	-0.8
Clc1ccc(Cn2ccc(-c3ccc4c(c3)OCO4)n2)cc1Cl	1.2	12.4*	-20.4	18.7*	7.3	8.7
CC(=O)Nc1ccc(N2CC(C)(C)C2=O)cc1	-0.7	5.4	9.3	13.0*	-3.1	0.8
Cc1csc(Nc2nc(N)c(C(=O)Nc3ccccc3)o2)n1	-0.2	10.7*	13.0	13.7*	-0.7	4.4
O=C(Oc1ccc(Br)cc1C(=S)N1CCCC1)c1ccccc1F	0.0	1.7	-8.7	13.2*	-4.2	-2.8
COc1ccccc1NC(=O)COc1ccc(C(=O)OCC(=O)NC(C)(C)C)cc1OC	0.2	0.5	5.6	12.6*	-4.2	-3.3
O=C(NCCCN1CCOCC1)C(=O)NCCc1ccccc1	-0.5	5.0	7.1	12.0*	-4.0	-0.4
O=[N+]([O-])c1cc([N+](=O)[O-])c(Oc2cccnc2Br)cc1NN1CCCCC1	0.4	10.3	10.2	10.9*	5.2	4.5
Cc1ccc(CNCC(O)(c2ccccc2)c2ccc(Cl)cc2)cc1 (stereo not given)	-0.4	4.9	-6.2	2.4	.	.
O=C(NCCc1ccncc1)C(F)(F)F	0.3	-0.5	12.2	11.4*	-1.6	1.0
CCCCn1c(S(=O)(=O)O)nc2ccccc21	-0.8	-3.2	0.6	-1.4	.	.
NC(=O)CC(NC(=O)Cc1cccc2ccccc12)c1ccc(NC2CCC2)c([N+](=O)[O-])c1 (stereo not given)	-0.2	5.2	-1.6	10.1*	-6.0	0.2
CCNCc1cc(OCC)c(OCC(=O)NCCc2ccccc2)cc1Cl	0.8	-4.8	-17.8	11.9*	-7.7	-1.5
CC(C)NC(=O)C1(C)Cc2c(-c3ccc(C(N)=O)cc3)ccnc2O1 (stereo not given)	-0.3	12.4*	9.1	1.4	-6.5	-1.6
CC(=O)Oc1ccc(/C=N/NS(=O)(=O)c2ccccc2)cc1	-0.7	11.2*	5.6	9.2	-1.5	-0.2
CSCCCNC(=O)CN1C(=O)C2CCCCN2C(=O)c2ccccc21 (stereo not given)	.	2.5	3.3	2.4	.	.
COc1cc2[nH]c(=O)n(CCCCCC(=O)NC3CCCC3)c(=O)c2cc1OC	-0.3	-4.7	16.2	10.3*	-0.4	-5.6
C[C@H](O)[C@@H]1CN2CCc3ccc(N4CCOCC4)cc3[C@@H]2C[C@@H]1N(C)C(=S)NCCc1ccccc1	.	-8.3	1.1	-7.1	.	.
CCOC(=O)C1NC(=O)CC1c1ccccc1 (stereo not given)	0.3	7.7	-0.2	11.0*	6.8	3.4
O=C1CCN(Cc2ccccc2)CCN1[C@H](CO)c1ccccc1	-0.5	2.0	1.7	1.6	.	.
O=C(C(=O)N1CCCC1)c1c[nH]c2ccccc12	0.6	-1.9	-6.6	2.5	.	.
SMILES	Tb MetRS inh	PLC-beta3 inh	sPLA2-III inh	PLCg1 inh	PLCgamma1 ctr	PLCb3 confirm
O=C(CSc1nnc(-c2cnccn2)n1-c1ccccc1)Nc1ccc2cn[nH]c2c1	.	-0.4	-3.2	-2.0	.	.
CN(CCOC(=O)c1cc2ccccc2o1)C1CN(Cc2cn(Cc3ccccc3F)nn2)S(=O)(=O)C1 (stereo not given)	.	1.8	-2.5	-3.5	.	.
O=C(NC1CCCCN(Cc2cccc(C(F)(F)F)c2)C1=O)c1cccc(F)c1 (stereo not given)	.	0.1	2.3	0.8	.	.
S=c1[nH]nc(COc2ccc(Cl)cc2)n1Cc1ccco1	-0.3	-2.8	11.6	3.0	.	.
COC(=O)C1C(c2ccccc2)C(C(=O)N2CCOCC2)C1c1ccccc1 (stereo not given)	-0.1	15.3*	8.4	-1.1	-2.0	2.8
O=C(O)CCN(Cc1ccccc1)S(=O)(=O)c1ccc(Cl)cc1F	-0.7	0.3	6.7	9.6*	-3.2	-1.0
CCN(CC)C1CCN(C(=O)c2cc(COc3ccccc3SC)on2)C1 (stereo not given)	-0.2	-8.8	1.5	10.0*	-6.0	-4.2
COC(=O)c1cccc(NC(=O)Nc2ccc(Cl)cc2Cl)c1	-0.5	1.7	7.4	9.9*	7.1	3.6
COc1ccnc2c1c(=O)n(Cc1ccccc1Cl)c(=O)n2C	-0.4	-3.6	5.2	0.5	.	.
O=C(NNS(=O)(=O)c1ccc(Cl)cc1)c1ccc(S(=O)(=O)N2CCCCC2)cc1	-0.2	11.1*	-31.3	5.0	-4.1	-6.1
CC1CN(c2ccc(Cl)cc2)c2nc3c(c(=O)[nH]c(=O)n3C)n2C1 (stereo not given)	-1.2	-5.3	13.8	10.2*	-2.2	0.1
COc1ccc(C(=O)O/N=C(\N)Cc2ccc([N+](=O)[O-])cc2)c(OC)c1	-0.4	-8.5	17.9	10.3*	-50.9	-46.3
NS(=O)(=O)c1ccc(NC(=O)CSc2nc3ccccc3c(=O)n2-c2ccc(Br)cc2)cc1	.	0.4	-14.0	0.6	.	.
CCOC(=O)[C@@]12CCCC=C1N(CCc1ccc(Cl)cc1)C(=O)[C@H]2CC(=O)N1CCCC1	.	-1.9	0.6	-1.9	.	.
N=c1c(-c2nc3ccccc3[nH]2)cc(C(=O)c2cccs2)nn1-c1ccccc1	-0.7	.	.	.	.	.
O=C(Cc1cccs1)Nc1nc(-c2ccc(F)cc2F)cs1	-1.9	10.4	-15.9	12.6*	-6.3	-7.4
COc1cc(C(=O)N2CCCCC2c2cc(C(=O)NC(C)C)no2)cc(OC)c1C (stereo not given)	0.2	3.7	2.6	13.4*	-2.2	-0.4
CCOc1ccccc1NC(=S)N(CCCN1CCOCC1)Cc1cn(C)c2ccccc12	-1.3	-4.3	19.1	13.5*	-2.4	2.3
Cn1cnnc1SCc1ccc(C(=O)O)cc1	-0.3	1.0	7.7	-0.4	.	.
Cc1nc(-c2ccncc2)nc(NCCNc2ncccc2C(F)(F)F)c1Cl	-0.8	6.1	8.3	12.1*	-5.1	-2.6
COC(=O)[C@]12C[C@H](CC(=O)NCc3ccccc3)C(=O)N(Cc3ccccc3)C1=C[C@H](C(C)C)O[C@@H]2C1CC1	.	4.6	-3.3	4.2	.	.
CCCCNS(=O)(=O)/C=C/c1ccc(OC)cc1CNC(=O)OC(C)(C)C	.	-5.6	-2.5	-5.0	.	.

Bioassay records deposited in PubChem by The Scripps Research Institute Molecular Screening Center.
